Published values gathered from unrelated publications.
Each line is one published result; the experiments were not run side by side.
Target: Cytoplasmic tyrosine-protein kinase BMX (BMX, Homo sapiens, UniProt P51813)

COc1cc2nccc(Oc3ccc(NC(=S)NC(=O)c4ccccc4C)cc3)c2cc1OC  remaining activity (enzyme activity; inhibitor; 0.5 µM): 30.6%
CC(=O)N1CCC(c2ccc(C(=O)NC(=N)N)cc2C(F)(F)F)CC1  remaining binding (cell-free assay; competition with immobilised ligand; 1 µM): 100%
CN(C)C1CCN(CC#Cc2nn(C3CCCC3)c3nc(NCc4ccccc4)ncc23)C1 (stereo not shown)  inhibition (enzyme activity; inhibitor; FRET; 10 µM): 14%
Cc1nccc(COC(=O)N2C[C@@H]3[C@@H](CNC(=O)c4ccc5[nH]nnc5c4)[C@@H]3C2)n1  remaining binding (cell-free assay; competition with immobilised ligand; 1 µM): 88%
C=CC(=O)Nc1cc(Nc2nccc(Nc3cc(Cl)c(F)cc3C(C)(C)O)n2)c(OC)cc1N1CC[C@@H](N(C)C)C1  inhibition (enzyme activity; inhibitor; 1 µM): 80%
Cn1c2c(c3ccc(Cl)c(Cl)c31)C(C#N)C(C)(C)NC2=O (stereo not shown)  ΔTm (thermal stability; DSF; 10 µM): -0.1 °C
CCOC(=O)c1cc2cc(-c3cc(C(=O)NCc4ccc(C(=O)O)cc4)nn3C)ccc2[nH]1  remaining binding (cell-free assay; competition with immobilised ligand; 0.1 µM): 82%
Cn1c2c(c3ccc(Cl)c(Cl)c31)C(C#N)C1(CCNCC1)NC2=O (racemic)  ΔTm (thermal stability; DSF; 10 µM): -0.3 °C
O=C1c2ccccc2-c2n[nH]c3cccc1c23  activity vs control (enzyme activity; inhibitor; 0.5 µM): 90.8%
CCC1(CC)NC(=O)c2c(c3ccc(Cl)c(Cl)c3n2C)C1C#N (stereo not shown)  ΔTm (thermal stability; DSF; 10 µM): 0.1 °C
CNC(=O)c1cc(Oc2ccc(NC(=O)Nc3ccc(Cl)c(C(F)(F)F)c3)cc2)ccn1  inhibition (enzyme activity; inhibitor; 0.3 µM): -3%
Fc1ccc(-c2nc3n(c2-c2ccncc2)CCS3)cc1  remaining activity (enzyme activity; inhibitor; 0.5 µM): 104%
c1nc2c(Nc3ccc4c(c3)OCCO4)nc(Nc3ccc4c(c3)OCCO4)nc2[nH]1  activity vs control (enzyme activity; inhibitor; 10 µM): 9.7%
Cn1cncc1C1=CN(c2ncnc3[nH]cnc23)CCS1  inhibition (enzyme activity; inhibitor; radiometric; 2 µM): 40%
O=c1cc(-c2cccc3c2Sc2ccccc2S3)oc(N2CCOCC2)c1  remaining activity (enzyme activity; inhibitor; 0.5 µM): 112%
c1ccc(N2CCN(Cc3nc4ccccc4[nH]3)CC2)nc1  remaining binding (cell-free assay; competition with immobilised ligand; 1 µM): 100%
Cc1ccc(Nc2nccc(N(C)c3ccc4c(C)n(C)nc4c3)n2)cc1S(N)(=O)=O  inhibition (enzyme activity; inhibitor; 10 µM): 70%
CC(C)[C@H](CO)Nc1nc(Nc2cc(N)cc(Cl)c2)c2ncn(C(C)C)c2n1  remaining activity (enzyme activity; inhibitor; 0.5 µM): 81.9%
Cc1ccc(C(=O)NCc2ccsc2)cc1C#Cc1cn(C(C)C)c2ncnc(N)c12  activity vs control (enzyme activity; inhibitor; 1 µM): 2%
COc1cc2ncnc(Nc3ccc(Oc4ccccc4)c(C)c3C)c2cc1OC  inhibition (enzyme activity; inhibitor; 1 µM): 1%
CC1=C(C#N)[C@@H](c2ccc3[nH]nc(C)c3c2)C(C#N)=C(c2ccc(Cl)cc2)N1  remaining binding (cell-free assay; competition with immobilised ligand; 1 µM): 100%
Cc1cc(NC(=O)c2cccc3cc(-c4cccc5[nH]nc(N)c45)ccc23)ccc1F  activity vs control (enzyme activity; inhibitor; 0.1 µM): 108%
